The values that follow come from ChEMBL document CHEMBL4513216, “Probing the Open Global Health Chemical Diversity Library for Multistage-Active Starting Points for Next-Generation Antimalarials” (ACS Infect Dis, 2020).

SMILES strings stand for the structures.

The nature of the data set: Toxicity liver stage against HepG2, at 10uM. The data set is classed as cell-based. Details: test concentration 10 uM, cell line HepG2-A16-CD81EGFP. The settings on record: human, HepG2-A16-CD81EGFP cells; read-out: INHIBITION
The method, boiled down: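 Uninfected HepG2-A16-CD81EGFP cells, 3 × 10^3 per well, 1536-well, plated on prespotted compound at 10 μM final, parasite-free screening media added to match infected plates; puromycin 10 μM positive, DMSO 0.5% negative; run in parallel with 48 h PbLuc assay at 37 °C, 5% CO2; viability by CellTiter-Glo luminescence, normalized to controls.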
With `O=C(C1CC=CC1)N1CCC2(CC1)CNCCO2`, the cytotoxicity at 10 µM turned out to be 1.46%.
For the molecule `COc1ccccc1CC(=O)NC1CCCc2cn[nH]c21` (stereo not drawn), the cytotoxicity at 10 µM was determined as 17.1%.
The value for `NC(=O)c1ccc(NC2CCOC3(CCCC3)C2)nn1` (stereo not drawn) was -3.13%.
The value for `Nc1ccnc(N2C[C@H](O)[C@@H](N3CCN(c4ccccn4)CC3)C2)n1` was 6.7%; that for `COc1cnc(C2(O)CCN(C(=O)c3ccco3)CC2)c(OC)n1` was -7.02%; that for `CCN(c1ccc(C(=O)N2CCCCC2)cc1)S(=O)(=O)CC` was 1.85%.
Regarding `CC(C)C(=O)NCCc1nc(-c2ccncc2)n[nH]1`, the cytotoxicity at 10 µM was 7.78%.
With `CCN(Cc1nc2c(cnn2C)c(=O)[nH]1)Cc1cccs1`, the cytotoxicity at 10 µM was found to be 1.49%.
For the molecule `CCn1cnnc1CNC(=O)c1cc(F)ccc1OC`, the cytotoxicity at 10 µM is -14.3%.
In the case of `CN(C)C(=O)COC1COC2(CCN(c3cccc(F)c3)CC2)C1` (stereo not drawn) it was -66%; in that of `CNS(=O)(=O)c1ccc(CN2CCCN(c3ccccc3)CC2)cc1`, 10.9%; in that of `COc1cc(CNC(=O)C2CC(=O)N(C(C)C)C2)ccn1` (stereo not drawn), -5.36%.
As for `COc1c(NS(=O)(=O)c2cc(C)ccc2C)c(C)nn1C`, the cytotoxicity at 10 µM was determined as 0.259%.
As for `CC(C)OCCCNC(=O)CN1CCN(c2nccs2)C(C)C1` (stereo not drawn), the cytotoxicity at 10 µM came to 1.4%.
Take `Cn1c(CCC(=O)N2CCC3(CCCO3)CC2)nc2cccnc21`: the cytotoxicity at 10 µM is 0.592%.
With `CCC1CCC(CNC(=O)c2c[nH]c(=O)c(Cl)c2)CC1` (stereo not drawn), the cytotoxicity at 10 µM is -8.46%.
In the case of `O=C(NCc1nncn1-c1ccccc1)C1CC(=O)N(CC2CC2)C1` (stereo not drawn) it was -2.97%.
For `O=C1CSC(c2ccc(Cl)cc2Cl)c2c(n(C3CCOCC3)[nH]c2=O)N1` (stereo not drawn), the cytotoxicity at 10 µM was -7.92%.
In the case of `CC(C)N(C)Cc1nnc2n1CCCN(c1ncccn1)C2` it was 3.24%; in that of `CCn1ccc2cc(NC(=O)CC3CCCO3)ccc21` (stereo not drawn), 2.5%.
For the molecule `COc1ccc(C(C)N2CCC(NS(C)(=O)=O)CC2)cc1Cl` (stereo not drawn), the cytotoxicity at 10 µM is -41.2%.
As to `Cn1cccc1C(=O)N1CCc2onc(Cn3cccn3)c2C1`, the cytotoxicity at 10 µM is -4.72%.
In the case of `CN(C)Cc1csc(-c2nccn2Cc2ccc(C(=O)O)cc2)c1` it was -1.3%.
In the case of `O=C(c1[nH]nc2c1CCCC2)N1CCC(OCCN2CCCCC2)C1` (stereo not drawn), the cytotoxicity at 10 µM was -4.52%.
The value for `NS(=O)(=O)N1CCc2ccc(NC(=O)Cc3ccccc3F)cc21` was 1.17%.
With `O=C(Nc1cnc2n1CCCC2)C1CCNCC1`, the cytotoxicity at 10 µM turned out to be 4.25%.
The value for `CC(C)n1[nH]c(=O)c2c1NC(=O)CC2c1ccc2ncccc2c1` (stereo not drawn) was 9.76%; that for `CSc1nccc(N2CCC3(CCCN(Cc4cccc(C)c4)C3)C2)n1` (stereo not drawn) was 12.1%; that for `Cc1ccc(C(NCC(=O)N2CCNC(=O)C2)c2ccccc2)cc1` (stereo not drawn) was 2.1%.
Consider `COc1cccc(CC(=O)N2CCN(c3cccc(C)c3)C(C)C2)c1` (stereo not drawn), for which the cytotoxicity at 10 µM came to 8.63%.
Regarding `OC1CCN(CCCNc2nccc(C3CCCC3)n2)CC1`, the cytotoxicity at 10 µM was -1.81%.
On to `Cn1cnnc1S(=O)(=O)C1CCN(S(=O)(=O)c2ccc(F)c(Cl)c2)CC1`, for which the cytotoxicity at 10 µM is -7.2%.
In the case of `Cc1cc(C(=O)N2C[C@@H]3COC[C@]3(c3nnc(C)o3)C2)on1`, the cytotoxicity at 10 µM is -0.505%.
In the case of `Cc1nc(CN(C)C2CCN(CC3CCOCC3)C2)no1` (stereo not drawn) it was -4.68%; in that of `COc1ccc(NC(=O)CCC2CCCN(S(=O)(=O)C3CC3)C2)cc1Cl` (stereo not drawn), 11.3%; in that of `N#CCCN(CCC#N)Cc1ccc(Br)c2cccnc12`, 1.73%.
In the case of `CCn1ccnc1CN(C)Cc1nc(CCC(C)C)no1` it was 2.89%; in that of `CCS(=O)(=O)c1ccc2oc([C@H]3CCN(Cc4ccncc4)C3)nc2c1`, 23.7%.
`Cc1cc(C2CCCN(S(=O)(=O)c3cn(C)cn3)C2)ccn1` (stereo not drawn): the cytotoxicity at 10 µM worked out at 3.42%.
In the case of `c1coc(CN2CCc3ncnc(C4CCOC4)c3CC2)c1` (stereo not drawn) it was 10.2%.
As to `CNC(=O)c1cc2c(nc1NCC1CC1)CCN(CC1CC1)CC2`, the cytotoxicity at 10 µM worked out at 0.864%.
With `Cc1n[nH]c(C)c1CCN(C)C(=O)c1ccc(CCC(C)(C)O)cc1`, the cytotoxicity at 10 µM was 6.15%.
In the case of `CN(C(=O)Cc1ccc2c(c1)OCCO2)C1CCCCC1` it was 2.89%; in that of `COc1ccc(C)cc1C(=O)NC(CC(=O)O)c1cccs1` (stereo not drawn), -16.3%; in that of `CCCn1ncc2c(C(=O)Nc3n[nH]c(SC)n3)cc(C3CC3)nc21`, 1.52%.
With `CCc1nc(C)c(C(=O)N2CCNCC2C(=O)NCc2ccncc2)o1` (stereo not drawn), the cytotoxicity at 10 µM is -3.64%.
As to `COc1ncccc1N(C)C(=O)Cn1cc(-c2ccccc2)nn1`, the cytotoxicity at 10 µM is -1.11%.
The value for `CCNC(=O)C(C)NC(=O)c1cnc(-c2ccc(C)cc2C)s1` (stereo not drawn) was -18.7%; that for `CCn1cnnc1CNC(=O)N1CCC(O)CC1` was -4.86%.
For `CC(C)CN1CCC(NC(=O)N(C)Cc2csc3ccccc23)CC1`, the cytotoxicity at 10 µM is -52.9%.
Regarding `CN1CC2(CCN(Cc3cccnc3)CC2)c2cc(F)ccc21`, the cytotoxicity at 10 µM turned out to be 14%.
In the case of `Cc1ncnc2c1CCN(C(=O)c1ccnnc1)CC2`, the cytotoxicity at 10 µM was determined as 9.9%.
The value for `CCOC(=O)[C@]12CCCN(Cc3cccs3)C[C@H]1CN(C(C)C)C2` was 12.2%; that for `Cc1cc(CN(CC(N)=O)CC(C)C)no1` was 3.72%; that for `COc1cc(F)c(NC(=O)N(C)CCNC(=O)N(C)C)cc1F` was 17.6%.
Take `COC(=O)CC1CCN(C(=O)c2ccccc2-n2nnnc2C)CC1`: the cytotoxicity at 10 µM was -7.27%.
In the case of `NC(=O)N1CCC(C(=O)NC2CCc3nccn3C2)CC1` (stereo not drawn), the cytotoxicity at 10 µM was -2.09%.
Take `O=C(C1CC=CC1)N1CCC2(CCN(Cc3ccccn3)C2=O)C1` (stereo not drawn): the cytotoxicity at 10 µM is 0.908%.
In the case of `COC(=O)c1ccc(N2CCN(C(=O)c3cnccn3)C(C)C2)cc1` (stereo not drawn), the cytotoxicity at 10 µM is -12.9%.
The value for `c1cnc(-c2nc(CN3CCCC3Cn3cncn3)cs2)nc1` (stereo not drawn) was -9.77%.
Take `CC(C)(C)C(=O)N1CCCC1(C(=O)N1CCCC1)c1cnccn1` (stereo not drawn): the cytotoxicity at 10 µM was 4.84%.
Regarding `Cc1cnc(NCCc2c[nH]cn2)nc1-c1ccnn1C`, the cytotoxicity at 10 µM was -2.53%.
As to `Cc1cc(-c2nccn2CCN2CCCCC2CO)oc1C` (stereo not drawn), the cytotoxicity at 10 µM turned out to be 0.264%.
On to `CCS(=O)(=O)N1CCc2c(nc(C3CCCN3)nc2NC)C1` (stereo not drawn), for which the cytotoxicity at 10 µM is -10.2%.
In the case of `CCCN(C)C(=O)Nc1ccc(C(=O)NCCC(=O)OC)cc1`, the cytotoxicity at 10 µM stood at 6.62%.
In the case of `CN1CCC(N(C)C(=O)c2cnn(-c3ccccc3Br)c2N)CC1` it was -5.63%.
For `CC(C)Cc1ncc2c(n1)CN(c1cc(NCCO)nc(N)n1)C2`, the cytotoxicity at 10 µM was -2.68%.
For `CC(C)C(C)NC(=O)Nc1ccc(CS(C)(=O)=O)cc1` (stereo not drawn), the cytotoxicity at 10 µM was -8.49%.
In the case of `Cc1ncc(CN2CCOCC2)c2cc(C(=O)c3ccc(Br)cc3)oc12`, the cytotoxicity at 10 µM is 3.54%.
Consider `NC(=O)C(Nc1ccc(Cl)cc1)c1ccc(F)cc1` (stereo not drawn), for which the cytotoxicity at 10 µM is -0.82%.
In the case of `N#Cc1ccc(Nc2nc3c(s2)C(=O)CN(CC2CC2)C3)cc1`, the cytotoxicity at 10 µM was -5.28%.
For the molecule `CN(Cc1cccnc1)C(=O)NC1CCN(Cc2ccccn2)CC1`, the cytotoxicity at 10 µM is -18.2%.
In the case of `CSc1ccc(C(CNC(=O)C2CC2)N2CCc3sccc3C2)cc1` (stereo not drawn) it was -5.31%.
As to `Cc1cccc(CNC2CCCc3c2cnn3C)c1` (stereo not drawn), the cytotoxicity at 10 µM is -8.77%.
In the case of `Cc1[nH]c2c(F)cccc2c1CC(=O)NCCCNc1cccnc1` it was 1.56%.
In the case of `O=C(NCC1CC1)C1CN(C(=O)Cc2cccs2)CC12CCOCC2` (stereo not drawn) it was 4.76%; in that of `CCCOCCN1CCC2(CC1)CC(=O)N(Cc1cc(F)cc(F)c1)C2`, 2.71%; in that of `CC(C)c1nnc(NC(=O)CSCc2cc(=O)n3ccccc3n2)s1`, 2.08%.
For `O=C(CCc1nc(-c2cccnc2)no1)NCC1CCN(C2CC2)C1` (stereo not drawn), the cytotoxicity at 10 µM was 0.113%.
`CC(NCc1ccc(-c2ccc(Cl)cc2)o1)c1nnc2n1CCC2` (stereo not drawn): the cytotoxicity at 10 µM is -2.04%.
The value for `CCCc1nc(NCCCOCC)c2c(n1)c(C)nn2CC` was 21.6%.
Consider `O=C1CC(c2ccc(C(=O)O)cc2)c2ncn(-c3ccccc3)c2N1` (stereo not drawn), for which the cytotoxicity at 10 µM was -1.04%.
Turning to `COc1ccc([C@@H]2C[C@H](NC(C)=O)C[C@H](Cc3ccccc3)O2)cn1`, the cytotoxicity at 10 µM worked out at 5.46%.
As for `COc1ccc(S(=O)(=O)NC(=O)c2c(C)noc2C(C)C)cc1C`, the cytotoxicity at 10 µM was 0.495%.
Turning to `CNC(=O)c1nnc2ccc(N3CCOCC3)cc2n1`, the cytotoxicity at 10 µM came to 6.86%.
As for `CCCN1CCCC2(CCN(Cc3cncn3C3CCCCC3)C2)C1=O` (stereo not drawn), the cytotoxicity at 10 µM is 5.89%.
In the case of `COc1ccccc1CNC(=O)C(C)N1CC(n2nc(C)cc2C)C1` (stereo not drawn) it was 7.54%.
For `Cc1cc(C)n(CCCN(CCN2CCOCC2)Cc2ccco2)n1`, the cytotoxicity at 10 µM worked out at 8.97%.
For the molecule `CCCOC(=O)C(C)Sc1nnnn1C1CCOCC1` (stereo not drawn), the cytotoxicity at 10 µM amounted to 18.1%.
Take `CC(C)c1cc(C(=O)N2CCc3ccccc3C2C(=O)O)nn1C` (stereo not drawn): the cytotoxicity at 10 µM was -2.53%.
`Cc1nc(C(NC(=O)CC(F)(F)F)c2ccc(Cl)cc2)no1` (stereo not drawn): the cytotoxicity at 10 µM stood at 9.83%.
Regarding `Cc1ccsc1-c1nccn1CCN1CCCCC1CO` (stereo not drawn), the cytotoxicity at 10 µM was -8.11%.
The value for `Cc1cc(C(=O)N(C)S(C)(=O)=O)ccc1F` was -38.4%; that for `CO[C@H]1CN(Cc2nc3ccccc3n2C)C[C@@]12CCCO2` was 4.32%.
`COc1ccccc1-c1cc(C(=O)Nc2nc[nH]n2)[nH]n1`: the cytotoxicity at 10 µM is -2.2%.
For `COCCN(C)c1cnn(C)c(=O)c1Br`, the cytotoxicity at 10 µM was found to be 1.09%.
In the case of `CC(NCc1cnc(N2CCN(C)CC2)nc1)c1ccc(F)cc1` (stereo not drawn), the cytotoxicity at 10 µM is -5.26%.
For the molecule `NC(=O)C1CCN(C(=O)NC2CCc3cc(F)ccc32)CC1` (stereo not drawn), the cytotoxicity at 10 µM was determined as 2.52%.
